High-throughput results from PubChem.
An excerpt weighted towards active compounds, which were near 2% of everything screened.
FGF22 binding: FGF22 (human) thermal shift binding; Q9HCT0; recombinant FGF22 thermal shift, SYPRO orange fluorescence; percent of sucrose octasulfate shift, DMSO zero; activity (Tm shift, normalised), % at 9.99 µM; 1.5% of 340,000 active; AID 651658;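 active = mean Tm shift, scaled 0 neutral to 100 positive control, at about 1.3% or above, every replicate too, limit read from the data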
ABCB6 inh MLPCN: human ABCB6 transporter inhibition | Q9NP58 | K562-ABCB6 porphyrin accumulation, flow cytometry, 1 h; hits give low values | fluorescence ratio to DMSO, % at 10 µM | 0.19% of 360,000 active;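 active = fluorescence ratio to DMSO below 75%, the collection mean minus 3 SD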;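 also: signal is porphyrin accumulated inside mitochondria; 100% equals median channel fluorescence of DMSO control wells; lower ratio means ABCB6 inhibition with less porphyrin fluorescence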
DAGLB inhibitor: blocks human DAGLB lipase activity; Q8NCG7; HEK293T DAGLB membrane lysate, EnzChek fluorogenic substrate; inhibition, % at 5.17 µM; 0.059% of 340,000 active; in the data active = inhibition above about 34%;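 also: 0% = enzyme with vehicle and 100% = wells lacking enzyme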
Target sequence (Q8NCG7 whole entry, looked up): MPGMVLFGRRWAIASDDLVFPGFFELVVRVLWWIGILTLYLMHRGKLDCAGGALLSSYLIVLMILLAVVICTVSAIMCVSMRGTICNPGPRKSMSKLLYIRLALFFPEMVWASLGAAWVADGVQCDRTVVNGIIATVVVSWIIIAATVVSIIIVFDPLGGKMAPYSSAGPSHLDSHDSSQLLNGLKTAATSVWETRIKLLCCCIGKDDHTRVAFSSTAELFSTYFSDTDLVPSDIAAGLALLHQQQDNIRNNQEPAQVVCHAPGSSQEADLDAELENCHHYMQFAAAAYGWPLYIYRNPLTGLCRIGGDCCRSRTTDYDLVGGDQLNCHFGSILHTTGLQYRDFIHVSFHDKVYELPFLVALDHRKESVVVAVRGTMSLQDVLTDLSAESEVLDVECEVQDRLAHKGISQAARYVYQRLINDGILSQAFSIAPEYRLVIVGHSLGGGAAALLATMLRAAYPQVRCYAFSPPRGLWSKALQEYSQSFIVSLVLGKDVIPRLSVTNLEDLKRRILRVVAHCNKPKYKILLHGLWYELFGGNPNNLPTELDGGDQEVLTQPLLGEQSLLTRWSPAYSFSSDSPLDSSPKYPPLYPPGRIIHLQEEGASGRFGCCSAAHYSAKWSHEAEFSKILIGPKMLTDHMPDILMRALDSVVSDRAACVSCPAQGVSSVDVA
VLA-4 inh: inhibition in a human VLA-4 binding assay; P13612; VLA-4 expressing cells, ligand binding flow cytometry; inhibition, % (about 7 µM as worked out from the volumes in the protocol); 0.2% of 330,000 active; in the data active = inhibition above about 50%
MT1-MMP act inh: MT1-MMP (human) activation inhibition; GFP/RFP ratio change, % at 20 µM; 0.061% of 360,000 active; P50281; HT1080 RFP-PRO-GFP cells, GFP/RFP ratio fluorescence, overnight; percent of plate control window, DMSO zero;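 active = GFP/RFP ratio change of at least 30% with cell ATP level not reduced by more than half and red fluorescence within 50% of control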
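system = RFP-PRO-GFP reporter HT1080 cells | dosing = 20 µM single dose, 1% DMSO | timing = overnight cell settling, then overnight compound exposure, 37 °C, 5% CO2 | read-out basis = GFP/RFP fluorescence ratio | controls = DMSO and RFP-L50D-GFP cell wells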
Exocytosis inh: blocks lytic granule exocytosis. TALL-104 LAMP-1 surface exposure, flow cytometry; cells stimulated with thapsigargin and PMA. inhibition, % at 10 µM. 0.66% of 360,000 active;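 active = inhibition above about 55%, limit read from the data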
ABCB6 inh CP1: human ABCB6 transporter inhibition | shares compounds with ABCB6 inh MLPCN | K562-ABCB6 porphyrin accumulation, flow cytometry, 1 h; hits give low values | ratio response (% of DMSO), % at 10 µM | 700 tested, under 10 active | AID 602430;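 active = repeat-averaged ratio response below 75% of DMSO, the collection mean minus 3 SD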;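 also: median porphyrin fluorescence at 575 nm with 488 nm excitation from mitochondria; lower ratio means less porphyrin signal so ABCB6 inhibition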
Active calls of the source: *; / = not tested or not shown.

SMILES	FGF22 binding	ABCB6 inh MLPCN	DAGLB inhibitor	VLA-4 inh	MT1-MMP act inh	Exocytosis inh	ABCB6 inh CP1
CCC(=O)Nc1ccc2c(c1)OC[C@H](C)N(C(=O)CN(C)C)C[C@H](C)[C@@H](OC)CN(C)C2=O	-0.2	/	/	/	/	/	/
O=c1ccn(Cc2ccccc2)c2ccccc12	0.1	72.0*	-2.5	1.1	0.9	6.6	97.0
CC(C)COC(=O)CNc1n[nH]c(=S)[nH]c1=O	0.2	104.0	-1.3	-3.5	9.0	5.7	/
CCOc1ccc(C(=O)CCC(=O)Nc2cc(C)ccn2)cc1	-0.1	74.0*	1.6	-7.6	-3.4	-0.6	104.0
COc1ccc(NC(=O)N(C)C[C@@H]2Oc3ccc(N(C)C)cc3C(=O)N([C@@H](C)CO)C[C@H]2C)cc1	1.2	/	/	/	/	/	/
COc1ccc(NC(=O)CN2CCCCCC2)cc1OC	0.1	73.0*	-0.3	5.2	-0.7	3.5	100.0
CCOC(=O)N1CCN(CC(=O)Nc2ccc(C)cc2)CC1	0.6	72.0*	-0.9	7.8	-1.2	6.5	96.0
O=C(COC(=O)CSc1ccc2ccccc2c1)NCc1ccc2c(c1)OCO2	/	65.0*	-3.4	11.2	1.9	-7.8	98.0
C[C@H](CO)N1C[C@H](C)[C@H](CN(C)Cc2ccc(C(F)(F)F)cc2)Oc2ccc(NC(=O)NC3CCCCC3)cc2CC1=O	0.1	/	/	/	/	/	/
Cc1ccc(NC(=O)CC2SCCNC2=O)cc1Cl (stereo not given)	/	67.0*	1.6	5.3	3.3	0.3	100.0
C[C@H](CO)N1C[C@H](C)[C@H](CN(C)S(=O)(=O)c2cccc(F)c2)Oc2ncc(C#CC3CC3)cc2C1=O	-0.1	/	/	/	/	/	/
C[C@H]1CN([C@@H](C)CO)C(=O)Cc2cc(NC(=O)Cc3ccccc3)ccc2O[C@@H]1CN(C)C	0.0	/	/	/	/	/	/
COC(=O)C(NC(=O)CCc1nnc2ccc(N3CCC(C)CC3)nn12)C(C)C (stereo not given)	-0.2	97.0	3.7	0.9	2.4	-1.2	117.0
COc1ccccc1CNC(=O)C[C@H]1CC[C@H](NC(=O)CC2CC2)[C@H](CO)O1	-0.7	/	/	/	/	/	/
Cc1nn(-c2ccccc2)c(N)c1Sc1ccccc1[N+](=O)[O-]	0.2	46.0*	2.3	25.1	3.6	-2.4	102.0
CCC(C)NC(=O)CCc1nnc2ccc(N3CCC(C)CC3)nn12 (stereo not given)	-0.1	61.0*	0.4	7.9	-5.2	6.6	99.0
O=C(c1cccnc1)N1C[C@@H]2[C@H](c3ccccc31)[C@H](CO)N2C(=O)C1CCOCC1	0.6	/	/	/	/	/	/
CN1CCC(=NNC(=O)C(=O)NC(C)(C)C)CC1	0.1	103.0	-1.9	7.8	4.2	-11.4	/
CCc1ccccc1NC(=O)CCCSc1nc2ccccc2s1	-0.1	72.0*	-9.4	14.8	-4.9	-1.7	103.0
CCC(=O)N1N=C(c2ccc(Cl)cc2)CC1c1ccco1 (stereo not given)	-0.2	97.0	-4.2	11.9	0.8	7.7	/
C[C@@H]1CN([C@@H](C)CO)C(=O)c2cc(NC(=O)Nc3ccccc3)ccc2O[C@@H]1CN(C)Cc1ccc2c(c1)OCO2	-0.1	/	/	/	/	/	/
CCc1nc2ccc(C(=O)Nc3cc(-c4ccccc4)ccc3OC)cn2c1N(C)CCC(C)C	-0.1	99.0	/	/	1.0	0.0	/
O=C(Nc1cccc(Oc2ccccc2)c1)C1Cc2c(-c3ccccc3)ccnc2O1 (stereo not given)	0.1	93.0	/	/	1.7	-2.3	101.0
O=C(COC(=O)c1cc(S(=O)(=O)N2CCOCC2)ccc1Cl)NC1CC1	0.0	102.0	-2.5	-13.4	2.3	-0.8	/
CC(=O)Nc1ccc(C(=O)OCC(=O)NCCC2=CCCCC2)cc1	0.1	102.0	2.1	/	5.2	-3.3	/
SMILES	FGF22 binding	ABCB6 inh MLPCN	DAGLB inhibitor	VLA-4 inh	MT1-MMP act inh	Exocytosis inh	ABCB6 inh CP1
Cc1ccc(-n2c3c(cc(C(=O)NC4CCSC4=O)c2=O)C(=O)CC(C)(C)C3)cc1 (stereo not given)	0.2	102.0	-2.8	-2.5	-2.7	3.5	/
O=C(COc1cccc(C(F)(F)F)c1)Nc1ccc(S(=O)(=O)N2CCCC2)cc1	0.3	60.0*	-7.8	20.7	-2.4	9.2	102.0
COc1ccccc1C#Cc1ccc([C@H]2[C@@H](C#N)N(C(=O)C3CCC3)[C@H]2CO)cc1	-0.2	/	/	/	/	/	/
C#CCOc1ccccc1CNC1CCN(Cc2ccccc2)CC1	0.0	57.0*	-1.1	-4.0	2.3	48.0	98.0
CCCc1ccc(OCCNC(C)=O)cc1	0.1	68.0*	-1.8	-2.0	1.9	-1.0	102.0
CC1CCN(c2ccc3nnc(CCC(=O)NCC(C)c4ccccc4)n3n2)CC1 (stereo not given)	0.0	99.0	-0.6	-6.8	0.3	6.9	/
CC(=O)N1[C@@H]2c3ccc(/C=C/c4ccccc4)c(=O)n3C[C@@H]2[C@@H](CO)[C@@H]1C(=O)Nc1nccs1	0.3	/	/	/	/	/	/
CC1CCN(c2ccc3nnc(CCC(=O)N4CCCCC4)n3n2)CC1	0.2	98.0	1.7	11.5	-2.4	-2.2	100.0
CC1CCN(S(=O)(=O)c2ccc(NC(=O)CN3CCN(C)CC3)cc2)CC1	/	102.0	2.1	29.6	0.8	-0.3	/
CC1(C(=O)Nc2cccnc2)Cc2c(-c3ccc4c(c3)OCO4)ccnc2O1 (stereo not given)	0.0	94.0	/	/	-0.5	3.3	99.0
Cc1ccc(S(=O)(=O)Nc2cccc3c2O[C@@H](CN(C)S(C)(=O)=O)[C@@H](C)CN([C@@H](C)CO)C3=O)cc1	0.0	/	/	/	/	/	/
CCCCCC(O)(c1ccccc1)C(CN1CCOCC1)c1ccccc1 (stereo not given)	-0.6	72.0*	-8.3	8.2	-25.3	6.4	100.0
CNC(=O)c1cc(Nc2nnc(-c3ccc(C)c(S(N)(=O)=O)c3)c3ccccc23)ccc1OC	0.0	74.0*	0.7	-19.3	-2.1	4.4	101.0
Cc1ccc(NC(=O)Nc2ccon2)cc1	-0.2	10.0*	0.6	/	1.9	2.5	99.0
CC(C)CCNC(=O)CCc1nnc2ccc(N3CCC(C)CC3)nn12	-0.2	97.0	0.0	4.2	0.0	-2.5	100.0
